{
  "source": "paper PMC11342948",
  "about": "(International Journal of Nanomedicine, 2024)",
  "key": {"MPTP-induced PD model [1]": {"test_system": "MPTP-induced PD model", "experiment": "Dopamine and its metabolites in the striatum", "assay_type": "in vivo, C57BL/6J mice", "conditions": "for dopamine levels: L-Dopa 4.95 mg/kg, ECH 13 mg/kg"}, "MPTP-induced PD model [2]": {"test_system": "MPTP-induced PD model", "experiment": "Tyrosine hydroxylase immunohistochemical staining", "assay_type": "in vivo, C57BL/6J mice", "outline": "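In the same MPTP model (30 mg/kg/day i.p., 5 days; daily i.v. test compound), perfused brains were cut into 5 μm coronal sections. These were incubated with rabbit polyclonal anti-TH (1:400, PBS) overnight at 4°C, then HRP secondary (1:200), with DAB detection. Striatal TH fiber immunoreactivity was quantified by image analysis. TH-positive neurons were counted in every sixth section through the substantia nigra.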"}, "MPTP-induced PD model [3]": {"test_system": "MPTP-induced PD model", "experiment": "Behavioral assays", "assay_type": "in vivo, C57BL/6J mice", "outline": "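Male C57BL/6J mice (8 weeks, 22–25 g), 12 per cohort, given MPTP 30 mg/kg/day i.p. in 0.9% saline for 5 days, with daily i.v. test compound (13 mg/kg, free or liposomal), L-Dopa 4.95 mg/kg or saline. On day 16: 10-min video-tracked open field (50 cm box, 30×30 cm centre) and vertical pole descent (1.5 cm × 55 cm, head up; T-turn, T-total). n=8, mean ± SD.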"}, "MPTP-induced PD model [4]": {"test_system": "MPTP-induced PD model", "experiment": "Oxidative stress assay in the striatum", "assay_type": "in vivo, C57BL/6J mice", "conditions": "vs MPTP cohort", "outline": "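The MPTP mouse model used male C57BL/6J mice given 30 mg/kg/day i.p. for 5 days, with daily i.v. test compound at 13 mg/kg. After day-16 behaviour and perfusion, striatum was homogenised in 1% triton (1 g/9 mL) and spun at 15294 g, 4°C, 10 min. SOD, GSH-PX and MDA in the supernatant were measured with commercial kits per the manufacturer.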"}, "[5]": {"experiment": "Evans blue BBB integrity test", "assay_type": "in vivo, mice", "conditions": "Evans blue 50 mg/kg intravenously, 30 minutes"}, "bEnd.3 monolayer": {"test_system": "bEnd.3 monolayer", "experiment": "In vitro BBB penetration, transwell model", "conditions": "2 μg/mL"}, "[6]": {"conditions": "open-field test, day 16, vs MPTP-treated mice"}, "[7]": {"conditions": "pole test, day 16, vs MPTP-treated cohort"}},
  "data": [
    {"molecule": "Echinacoside [Free ECH]", "values": [
      {"measurement": "dopamine levels", "setting": "MPTP-induced PD model [1]; MPTP 30 mg/kg i.p. five days", "result": "1.27 ± 0.36 ng/mg of wet striatum tissue"},
      {"measurement": "neuroprotection (TH immunohistochemistry)", "setting": "MPTP-induced PD model [2]; compared to the MPTP cohort / other treatments", "result": "did not provide significant neuroprotection"}
    ]},
    {"molecule": "N[C@@H](Cc1ccc(O)c(O)c1)C(=O)O", "note": "[L-Dopa, levodopa]", "values": [
      {"measurement": "DOPAC levels, increase compared to the MPTP cohort", "setting": "MPTP-induced PD model [1]", "result": 1.59, "unit": "fold"},
      {"measurement": "HVA levels, increase compared to the MPTP cohort", "setting": "MPTP-induced PD model [1]", "result": 1.63, "unit": "fold"},
      {"measurement": "dopamine levels", "setting": "MPTP-induced PD model [1]; MPTP 30 mg/kg i.p. five days", "result": "1.27 ± 0.09 ng/mg of wet striatum tissue"},
      {"measurement": "average speed", "setting": "MPTP-induced PD model [3]; [6]", "result": "increased"},
      {"measurement": "movement within the central area", "setting": "MPTP-induced PD model [3]; [6]", "result": "significantly improved"},
      {"measurement": "percentage of time spent in the center", "setting": "MPTP-induced PD model [3]; [6]", "result": "increased"},
      {"measurement": "time spent immobile", "setting": "MPTP-induced PD model [3]; [6]", "result": "decreasing"},
      {"measurement": "total distance traveled", "setting": "MPTP-induced PD model [3]; [6]", "result": "increased"},
      {"measurement": "T-total", "setting": "MPTP-induced PD model [3]; [7]", "result": "significantly reduced"},
      {"measurement": "T-turn", "setting": "MPTP-induced PD model [3]; [7]", "result": "significantly reduced"},
      {"measurement": "MPTP-induced reduction in TH immunoreactivity in the striatum", "setting": "MPTP-induced PD model [2]; striatum", "result": "effectively counteracted"},
      {"measurement": "TH-positive neuron counts in the substantia nigra", "setting": "MPTP-induced PD model [2]; substantia nigra", "result": "partially restored"},
      {"measurement": "GSH-PX levels", "setting": "MPTP-induced PD model [4]", "result": "significantly elevated"},
      {"measurement": "MDA levels", "setting": "MPTP-induced PD model [4]", "result": "reducing"},
      {"measurement": "SOD levels", "setting": "MPTP-induced PD model [4]", "result": "significantly elevated"}
    ]},
    {"molecule": "CN1CC=C(c2ccccc2)CC1", "note": "[MPTP, 1-methyl-4-phenyl-1,2,3,6-tetrahydropyridine]", "values": [
      {"measurement": "BBB integrity (Evans blue levels in brain tissue)", "setting": "[5]", "result": "did not compromise BBB integrity"},
      {"measurement": "dopamine levels, reduction compared to the control", "setting": "MPTP-induced PD model [1]; MPTP 30 mg/kg i.p. five days", "result": 2.65, "unit": "fold"},
      {"measurement": "dopamine levels", "setting": "MPTP-induced PD model [1]; MPTP 30 mg/kg i.p. five days", "result": "0.95 ± 0.15 ng/mg of wet striatum tissue"}
    ]},
    {"molecule": "O=C([O-])c1ccccc1-c1c2ccc(=O)cc-2oc2cc([O-])ccc12.[Na+].[Na+]", "note": "[fluorescein sodium]", "values": [
      {"measurement": "apparent permeability coefficient", "setting": "bEnd.3 monolayer", "result": "6.92 ± 3.92×10^−6 cm/s"}
    ]}
  ]
}
